The text below walks through data of ChEMBL document CHEMBL1122658, “Amnesia-reversal activity of a series of N-[(disubstituted-amino)alkyl] -2-oxo-1-pyrrolidineacetamides, including pramiracetam” (1984).

Common to all, as to type: functional
Common to all, as to conditions: route intraperitoneal

The test system of assay [1] is Mus musculus. Kind of assay: Ability to reverse electroconvulsive shock induced amnesia in mice, after administering intraperitoneally at a dose of 5 mg/kg. The gist of the method: (§1)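 Male CF-1 mice (20-25 g), five groups of 20, trained in one trial on step-through inhibitory avoidance (darkened chamber). ECS given 2 h after training. Test drug or vehicle placebo injected ip 2 h after ECS, 1 h before retention test. Entry into box within 60 s scored as amnesia. % reversal = (drug − base-line ECS+placebo)/(ceiling no-ECS+placebo − base-line) ×100.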

Assay [2] deals with Mus musculus. Kind of assay: Ability to reverse electroconvulsive shock induced amnesia in mice, after administering intraperitoneally at a dose of 20.0 mg/kg. The gist of the method:
as §1

Assay [3] concerns Mus musculus. Description: Ability to reverse electroconvulsive shock (ECS) induced amnesia in mice, after administering intraperitoneally, at a dose of 80.0 mg/kg. The gist of the method:
as §1

Assay [4] has as its system Mus musculus. Description: Ability to reverse electroconvulsive shock induced amnesia in mice, after administering intraperitoneally at a dose of 2.5 mg/kg. The gist of the method: as §1
Assay [5] has as its system Mus musculus. Description: Ability to reverse electroconvulsive shock (ECS) induced amnesia in mice, after administering intraperitoneally, at a dose of 160 mg/kg. The gist of the method:
as §1

Assay [6] has as its system Mus musculus. Kind of assay: Ability to reverse electroconvulsive shock induced amnesia in mice, after administering intraperitoneally at a dose of 1.25 mg/kg. The gist of the method: as §1
In assay [7] the test system is Mus musculus. Kind of assay: Ability to reverse electroconvulsive shock induced amnesia in mice, after administering intraperitoneally at a dose of 20 mg/kg. In outline: as §1
For assay [8], the system named is Mus musculus. Kind of assay: Ability to reverse electroconvulsive shock (ECS) induced amnesia in mice, after administering intraperitoneally, at a dose of 80 mg/kg. The gist of the method: as §1
Assay [9] concerns Mus musculus. Kind of assay: Ability to reverse electroconvulsive shock (ECS) induced amnesia in mice, after administering intraperitoneally, at a dose of 5 mg/kg. The gist of the method:
as §1

The test system of assay [10] is Mus musculus. Description: Ability to reverse electroconvulsive shock (ECS) induced amnesia in mice, after administering intraperitoneally, at a dose of 0.63 mg/kg. In outline:
as §1

Assay [11] relates to Mus musculus. Kind of assay: Ability to reverse electroconvulsive shock (ECS) induced amnesia in mice, after administering intraperitoneally, at a dose of 0.31 mg/kg. The gist of the method:
as §1

The structures appear in SMILES notation.

On to `NC(=O)CN1CCC(c2ccccc2)C1=O` (stereo not given), for which the Amnesia reversal in the assay with Mus musculus [1] was 8%; in the assay with Mus musculus [2] it was 17%; with Mus musculus [3], 33%.
For `CC1CCCC(C)N1CCCNC(=O)CN1CCCC1=O` (stereo not given), the Amnesia reversal with Mus musculus [1] was 50%; with Mus musculus [2] it was 55%; in the assay on Mus musculus [4], 33%; in the assay with Mus musculus [5], 60%; with Mus musculus [6], 25%; with Mus musculus [3], 100%.
`CC(C(=O)NCCN1C(C)CCCC1C)N1CCCC1=O` (stereo not given): the Amnesia reversal is recorded as 42% in the assay with Mus musculus [7], 61% in the assay with Mus musculus [8] and 17% in the assay on Mus musculus [9].
The matching figures for `CC(C)N(C)CCNC(=O)CN1CCCC1=O`: 0%, 0% and 21%.
In the case of `CC1CCCC(C)N1CCNC(=O)CN1C(=O)CCC1(C)C` (stereo not given), the values for the Amnesia reversal in the assay on Mus musculus [7], with Mus musculus [5] and with Mus musculus [8] were 22%, 80% and 44%, respectively.
As to `CC(C(=O)NCCCN1C(C)CCCC1C)N1CCCC1=O` (stereo not given), the Amnesia reversal stood at 8% in the assay on Mus musculus [1], 50% in the assay on Mus musculus [2], 30% in the assay with Mus musculus [5] and 23% with Mus musculus [8].
In the case of `CC1CCC(=O)N1CC(=O)NCCN(C(C)C)C(C)C` (stereo not given), the Amnesia reversal in the assay on Mus musculus [7] was 0%; with Mus musculus [8], 56%; in the assay on Mus musculus [9], 0%.
Take `CCC1CCCC(CC)N1CCCNC(=O)CN1CCCC1=O` (stereo not given): the Amnesia reversal in the assay with Mus musculus [2] was 42%; in the assay on Mus musculus [4], 0%; in the assay on Mus musculus [9], 42%; in the assay with Mus musculus [6] it was 0%; in the assay on Mus musculus [3], 17%.
Regarding `CC1CCCC(C)N1CCNC(=O)CCN1CCCC1=O` (stereo not given), the Amnesia reversal in the assay on Mus musculus [1] came to 33%; in the assay with Mus musculus [2], 42%; in the assay on Mus musculus [3], 17%.
Regarding `CN1CCC[C@H]1c1cccnc1` [NICOTINE], the Amnesia reversal in the assay on Mus musculus [10] is reported as 5%; with Mus musculus [1], 0%; in the assay on Mus musculus [4], 5%; in the assay with Mus musculus [11] it was 20%; with Mus musculus [6] it was 0%.
Take `CCN(CC)CCNC(=O)CN1CC(c2ccccc2)CC1=O` (stereo not given): the Amnesia reversal came out at 0% with Mus musculus [10]; 42% with Mus musculus [1]; 0% in the assay with Mus musculus [2]; 27% in the assay with Mus musculus [4]; 0% in the assay on Mus musculus [6]; 8% with Mus musculus [3].
As to `C1CCc2nnnn2CC1.O=C(O)c1cccnc1`, the Amnesia reversal in the assay with Mus musculus [1] worked out at 0%; in the assay with Mus musculus [7], 0%; in the assay on Mus musculus [8] it was 9%.
For the molecule `CC1CCCC(C)N1CCNC(=O)CN1CCCCC1=O` (stereo not given), the values for the Amnesia reversal in the assay with Mus musculus [1], with Mus musculus [2] and in the assay with Mus musculus [3] were 20%, 10% and 60%, respectively.
Take `C=C(C)[C@@H]1[C@H]2OC(=O)[C@@H]1[C@]1(O)C[C@H]3OC34C(=O)O[C@H]2[C@@]41C.CC(C)(O)[C@@H]1[C@H]2OC(=O)[C@@H]1[C@]1(O)C[C@H]3OC34C(=O)O[C@H]2[C@@]41C` (stereo not given in full) [PICROTOXIN]: the Amnesia reversal in the assay with Mus musculus [10], in the assay on Mus musculus [1], in the assay on Mus musculus [4], with Mus musculus [11] and in the assay on Mus musculus [6] was 5% in each case.
For the molecule `C[C@H]1CCC[C@H](C)N1CCNC(=O)CN1CCCC1=O`, the Amnesia reversal stood at 25% in the assay on Mus musculus [2]; 82% in the assay on Mus musculus [4]; 48% in the assay with Mus musculus [9]; 45% with Mus musculus [6]; 17% in the assay with Mus musculus [3].
`CC1CCCC(C)N1CCCNC(=O)CN1CC(c2ccccc2)CC1=O` (stereo not given): the figures for the Amnesia reversal in the assay with Mus musculus [7], in the assay on Mus musculus [8] and with Mus musculus [9] were 0%, 50% and 0%, respectively.
Take `CN(C)CCCNC(=O)CN1CCCC1=O`: the values for the Amnesia reversal with Mus musculus [1], in the assay with Mus musculus [2] and in the assay on Mus musculus [3] were 31%, 46% and 46%, respectively.
Turning to `C[C@@H]1CCC[C@H](C)N1CCNC(=O)CN1CCCC1=O`, the Amnesia reversal in the assay with Mus musculus [10] is reported as 10%; in the assay on Mus musculus [1], 70%; with Mus musculus [2], 70%; with Mus musculus [4] it was 50%; with Mus musculus [6], 20%; in the assay on Mus musculus [3], 10%.
In the case of `CC(C)N(CCCNC(=O)CN1CC(c2ccccc2)CC1=O)C(C)C` (stereo not given), the Amnesia reversal in the assay on Mus musculus [10] is listed as 9%; in the assay on Mus musculus [1], 82%; with Mus musculus [2], 55%; in the assay on Mus musculus [4] it was 45%; with Mus musculus [6] it was 0%; with Mus musculus [3] it was 27%.
With `CCN(CC)CCNC(=O)CN1CCCC1=O`, the Amnesia reversal with Mus musculus [7] amounted to 46%; in the assay with Mus musculus [8], 31%; in the assay with Mus musculus [9], 15%.
With `CC(CNC(=O)CN1C(=O)CCC1C)N1CCCCC1` (stereo not given), the Amnesia reversal amounted to 36% in the assay on Mus musculus [7], 45% in the assay with Mus musculus [8] and 18% in the assay with Mus musculus [9].
Regarding `CC(C)N(CCCNC(=O)CN1CCCC1=O)C(C)C`, the Amnesia reversal with Mus musculus [10] was determined as 0%; in the assay with Mus musculus [1], 30%; with Mus musculus [2] it was 20%; in the assay on Mus musculus [4], 0%; in the assay with Mus musculus [6] it was 9%; in the assay on Mus musculus [3], 30%.
Consider `C[C@H](N)Cc1ccccc1` [DEXTROAMPHETAMINE], for which the Amnesia reversal in the assay with Mus musculus [10] was found to be 15%; in the assay on Mus musculus [11] it was 10%; in the assay on Mus musculus [6] it was 40%.
For `COC(=O)[C@H]1[C@@H](OC(=O)c2ccccc2)C[C@@H]2CC[C@H]1N2C` [COCAINE], the Amnesia reversal in the assay on Mus musculus [10] is 10%; in the assay on Mus musculus [1], 10%; with Mus musculus [4], 15%; with Mus musculus [11] it was 15%; with Mus musculus [6] it was 10%.
On to `CC1CCC(=O)N1CC(=O)NCCCN1C(C)CCCC1C` (stereo not given), for which the Amnesia reversal with Mus musculus [7] was 30%; in the assay on Mus musculus [8] it was 10%; in the assay with Mus musculus [9] it was 0%.
As to `CC1CCCC(C)N1CCNC(=O)CN1CC(c2ccccc2)CC1=O` (stereo not given), the Amnesia reversal came to 0% in the assay on Mus musculus [10]; 44% with Mus musculus [7]; 40% in the assay on Mus musculus [4]; 33% in the assay on Mus musculus [8]; 67% in the assay with Mus musculus [9]; 10% in the assay with Mus musculus [6].
Take `CCC1CCC(=O)N1CC(=O)NCCN1C(C)CCCC1C` (stereo not given): the Amnesia reversal with Mus musculus [7] came to 40%; in the assay on Mus musculus [8] it was 27%; in the assay with Mus musculus [9], 27%.
Consider `CC1CC(C)N(CCCNC(=O)CN2CCCC2=O)C(C)(C)C1` (stereo not given), for which the Amnesia reversal in the assay on Mus musculus [7] is 18%; with Mus musculus [8], 45%; in the assay with Mus musculus [9], 9%.
Consider `NC(=O)CN1CC(c2ccccc2)CC1=O` (stereo not given), for which the Amnesia reversal in the assay on Mus musculus [10] is recorded as 0%; in the assay on Mus musculus [1], 15%; in the assay with Mus musculus [2], 0%; with Mus musculus [4], 0%; in the assay on Mus musculus [6], 0%; with Mus musculus [3] it was 0%.
Regarding `CC(C)N(CCNC(=O)CN1CCCC1=O)C(C)C` [PRAMIRACETAM], the Amnesia reversal in the assay on Mus musculus [10] amounted to 0%; with Mus musculus [1] it was 96%; in the assay with Mus musculus [2], 82%; with Mus musculus [4] it was 60%; in the assay with Mus musculus [6], 30%; with Mus musculus [3] it was 18%.
Turning to `CC1CCC(=O)N1CC(=O)NCCN1C(C)CCCC1C` (stereo not given), the Amnesia reversal came to 33% with Mus musculus [10]; 36% in the assay on Mus musculus [7]; 67% in the assay on Mus musculus [4]; 0% with Mus musculus [8]; 55% in the assay with Mus musculus [9]; 58% in the assay on Mus musculus [6].
For `CC1CCCC(C)N1CCCNC(=O)CN1C(=O)CCC1(C)C` (stereo not given), the Amnesia reversal in the assay with Mus musculus [7] came to 58%; in the assay on Mus musculus [5] it was 33%; in the assay with Mus musculus [9], 25%; in the assay on Mus musculus [3], 50%.
With `CN(C)CCNC(=O)CN1CCCC1=O.Cl`, in the assay on Mus musculus [9], the Amnesia reversal worked out at 50%.
For `CC(C)N(CCCCNC(=O)CN1CCCC1=O)C(C)C`, the Amnesia reversal is 0% in the assay on Mus musculus [10]; 31% in the assay on Mus musculus [1]; 31% in the assay with Mus musculus [2]; 8% in the assay on Mus musculus [4]; 8% in the assay on Mus musculus [6]; 15% in the assay on Mus musculus [3].
For the molecule `CC(CNC(=O)CN1CCCC1=O)N1CCCCC1` (stereo not given), the Amnesia reversal with Mus musculus [7], in the assay on Mus musculus [8] and with Mus musculus [9] was 0% each time.
Turning to `CC1CCC(=O)N1CC(=O)NCCCN(C(C)C)C(C)C` (stereo not given), the Amnesia reversal with Mus musculus [7] turned out to be 0%; in the assay on Mus musculus [5] it was 20%; with Mus musculus [8], 30%; with Mus musculus [9] it was 40%.
In the case of `O=C(CN1CCCC1=O)NCCN1CCCCC1`, the Amnesia reversal is 18% in the assay on Mus musculus [10]; 45% in the assay with Mus musculus [1]; 0% with Mus musculus [2]; 45% with Mus musculus [4]; 64% in the assay on Mus musculus [6]; 0% with Mus musculus [3].
